# Measurements pooled from the literature.
# Lines come from different studies, so protocols differ.
# Sample: plasma
SMILES,system,setting,Tmax [h]
CCCc1nc2c(C)cc(-c3nc4ccccc4n3C)cc2n1Cc1ccc(-c2ccccc2C(=O)O)cc1,male Sprague-Dawley rat,"oral, 8 mg/kg, single dose",3.5
CCCCCCCCCC(=O)N[C@@H](Cc1c[nH]c2ccccc12)C(=O)N[C@H](CC(N)=O)C(=O)N[C@@H](CC(=O)O)C(=O)N[C@@H]1C(=O)NCC(=O)N[C@@H](CCCN)C(=O)N[C@@H](CC(=O)O)C(=O)N[C@H](C)C(=O)N[C@@H](CC(=O)O)C(=O)NCC(=O)N[C@H](CO)C(=O)N[C@@H]([C@H](C)CC(=O)O)C(=O)N[C@@H](CC(=O)c2ccccc2N)C(=O)O[C@@H]1C,male Wistar rat,"subcutaneous, 125 mg/kg, single dose",5
C[C@H]1Oc2cc(cnc2N)-c2c(nn(C)c2C#N)CN(C)C(=O)c2ccc(F)cc21,male Sprague-Dawley rat,"oral, 50 mg/kg, single dose",11.4
CCOc1c([C@H](C)n2nc(C)c3c(N)ncnc32)cc(Cl)c(F)c1[C@@H]1CNC(=O)C1,male Sprague-Dawley rat,"oral, 2 mg/kg, single dose",~2.42
COc1ccc(N(Cc2csc(-c3ccccc3)n2)C(=O)CCCCCC(=O)NO)cc1,female Sprague-Dawley rat,"intravenous, 5 mg/kg",0.08
C=CC(=O)N1CCC[C@@H](n2nc(-c3ccc(Oc4ccccc4)cc3)c3c(N)ncnc32)C1,male Wistar rat,"oral, 40 mg/kg",2
O=C1CCC(N2Cc3cc(C4CCN(Cc5ccccc5)CC4)ccc3C2=O)C(=O)N1 (stereo not shown),male Sprague-Dawley rat,"oral, 3 mg/kg",2
COc1cc(-c2cc(C(C)=O)n3ccccc23)c(OC)cc1Cn1ccnc1,male Sprague-Dawley rat,"oral, 5 mg/kg",0.5
C=CC(=O)N1CCC([C@@H]2CCNc3c(C(N)=O)c(-c4ccc(Oc5ccccc5)cc4)nn32)CC1,Sprague-Dawley rat,"oral, 16 mg/kg",1.5
CN(C)C(=O)c1cc2cnc(Nc3ccc(N4CCNCC4)cn3)nc2n1C1CCCC1,male Sprague-Dawley rat,"intraperitoneal, 100 mg/kg",0.5
